# In the library only some 3% were active in any assay of this set; here they are far more common.
# Cneo AK release: Cryptococcus neoformans lysis via adenylate kinase release; C. neoformans lysis, adenylate kinase release luminescence, 4 h; normalised: neutral wells 0, clomiphene wells 100; lysis activity, % at 15 µM; 0.2% of 360,000 active; AID 651654;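 active = mean lysis activity across replicates of at least 80%, whatever share of replicates individually reach that level; inactive = mean lysis activity below 80%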
#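 Material – Cryptococcus neoformans yeast cells · Quantity – 5 × 10^6 yeast cells/mL · Buffer or medium – YPD medium · Compound – single dose · Timing – 4 h static compound exposure, 37 °C, read 1 h post-reagent · Signal – adenylate kinase release luminescence · Read-out basis – lysis from increased AK signal · Benchmarks – Clomiphene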
# Statin myotox sup: suppressors of simvastatin-induced myotoxicity in C2C12 myotubes; rescue of ATP level, % at 7.49 µM; ATP luminescence, 48 h; scaled: DMSO 0, geranylgeraniol control 100; AID 602340; 0.78% of 330,000 active;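 active = mean ATP rescue above about 67%, or every replicate alone reaching that limit, limit read from the data, passing the limit was not always enough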;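 also: myotubes were challenged with 10 µM simvastatin during compound exposure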
# rRNA inh HTS: selective bacterial rRNA inhibition in E. coli | GFP signal change (wild-type ribosome), % (no concentration beside the values) | E. coli WT GFP vs humanized-ribosome RFP mutants, fluorescence, 24 h; hits give low values; DMSO median 0, no signal -100 | 1.6% of 350,000 active;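 active = significant combined selectivity score with lowered wild-type GFP, culture density cut under 30%, mutant RFP and density less affected; inactive = any of these conditions unmet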
# S100A4 inh HTS: blocks human S100A4 binding to myosin IIA peptide. S100A4/TAMRA-MyoIIA peptide fluorescence polarization. inhibition, % at 10.7 µM. 0.14% of 360,000 active. AID 652163;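 active = mean inhibition of at least 70% across replicates, with every replicate also reaching that level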
# Target sequence (P26447 whole entry, looked up): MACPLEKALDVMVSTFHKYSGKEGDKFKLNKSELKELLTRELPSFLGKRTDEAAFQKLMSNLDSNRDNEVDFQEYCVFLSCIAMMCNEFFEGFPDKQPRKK
#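 Material: human S100A4 monomer with TAMRA-labelled myosin IIA peptide; buffer or medium: HEPES pH 7.2 with CaCl2, KCl, NaCl, DTT, Triton; compound dosing: one concentration per compound; schedule: 5 min incubation before reading; benchmarks: neutral control DMSO, positive control TFP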
# PGC1a acetyl inh: modulators of PGC1a acetylation | U2OS PGC1a acetylation, AlphaScreen anti-acetyl-lysine; with virally co-expressed GCN5 acetyltransferase | 0.17% of 350,000 active | inhibition, % at 15.6 µM;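 active = every replicate shows inhibition of at least 40%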;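 also: 0% = neutral control wells and 100% = positive control wells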
# SIRT5 inh: sirtuin-5 (human) deacylase inhibition. inhibition, % at 15 µM. Purified SirT5, succinyl-peptide AMC, trypsin-coupled fluorescence. AID 652115. Q9NXA8. 1.1% of 330,000 active; in the data active = inhibition above about 15%
# Target sequence (Q9NXA8 whole entry, looked up): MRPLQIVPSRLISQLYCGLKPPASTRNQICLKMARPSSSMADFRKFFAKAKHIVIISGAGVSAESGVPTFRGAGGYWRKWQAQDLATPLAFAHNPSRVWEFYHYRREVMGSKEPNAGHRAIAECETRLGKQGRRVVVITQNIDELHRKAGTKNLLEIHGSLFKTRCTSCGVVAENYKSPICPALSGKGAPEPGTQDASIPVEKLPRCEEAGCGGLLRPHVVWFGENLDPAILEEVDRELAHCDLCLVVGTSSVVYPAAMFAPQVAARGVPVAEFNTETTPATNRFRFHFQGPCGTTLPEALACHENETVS
# Active calls of the source: *; . = not tested or not shown; ! = a repeat was not active.
SMILES,Cneo AK release,Statin myotox sup,rRNA inh HTS,S100A4 inh HTS,PGC1a acetyl inh,SIRT5 inh
C[C@@H]1CCCCO[C@@H](CN(C)S(=O)(=O)c2ccccc2)[C@@H](C)CN([C@H](C)CO)C(=O)c2cc(NS(=O)(=O)c3ccc(F)cc3)ccc2O1,1,17,5,-1,-4,-2
COc1ccc(-c2ccc(SCC(=O)c3ccc(F)cc3)nn2)cc1OC,2,.,-21,0,29,5
CCOC(=O)C(=CNc1ccc(C(F)(F)F)cc1)C(=O)OCC,.,.,-23*,-7,.,.
CN1c2ccc(-c3ccc(F)cc3)cc2[C@H]2[C@H](CCN2S(=O)(=O)c2cccc(F)c2)[C@H]1CO,104*,-1,2,1,11,.
CC(C)NC(=O)Nc1ccc2c(c1)CC(=O)N([C@H](C)CO)C[C@@H](C)[C@@H](CN(C)Cc1ccc(Oc3ccccc3)cc1)O2,105*,-75,-1,-17,-6,5
Cc1noc(C)c1S(=O)(=O)Nc1ccc2c(c1)C(=O)N([C@@H](C)CO)C[C@@H](C)[C@@H](CN(C)Cc1ccc(Cl)c(Cl)c1)OCCCC[C@@H](C)O2,3,-110,-5,0,-21,17*
O=C(O)c1ccc(N/N=C/C2=C(N3CCOCC3)C(=C\c3ccccc3)/CC2)cc1,-1,-33,-36*,-14,-11,19*
COc1ccc(S(=O)(=O)N(C)C[C@@H]2Oc3c(NS(C)(=O)=O)cccc3C(=O)N([C@@H](C)CO)C[C@H]2C)cc1,1,2,-2,-13,-5,20*!
C[C@H](CO)N1C[C@H](C)[C@@H](CN(C)S(=O)(=O)c2ccc(Cl)cc2)Oc2ccc(NS(=O)(=O)c3ccc(F)cc3)cc2CC1=O,1,37,-3,.,-20,.
O=S(=O)(NN=C1CCCCC1)c1ccccc1,0,115*,0,-3,2,-3
CC(C)(C)C(=O)N1CCN(c2ccc(NC(=O)c3ccc([N+](=O)[O-])o3)cc2)CC1,0,133*,-4,-3,.,0
CCOC(=O)Cc1csc(NC(=S)NC(=O)c2ccc(F)cc2)n1,.,.,.,.,20,.
CC1(O)CC(c2ccc(Cl)cc2)=NN1C(=O)c1ccc(Cl)cc1 (stereo not drawn),1,-5,7,-10,14,-3
C/C=C/c1ccc(C2[C@H]3CNC[C@@H]2N3Cc2cc(-c3ccccc3)on2)cc1 (stereo partly drawn),.,.,-60,-6,-24,6
O=C(OCc1cccc(F)c1)c1ccc2c(=O)n3c(nc2c1)CCC3,.,-4,-24*,0,-2,1
O=C(N/N=C/c1ccccn1)c1cccc([N+](=O)[O-])c1,.,.,12,-6,10,-1
CN(C)C(=O)C[C@@H]1CC[C@@H](NC(=O)Nc2cccc(F)c2)[C@H](CO)O1,0,4,0,-12,0,4
CCN(CC)c1ccc(/C=C(\C#N)C(N)=S)cc1,.,.,-23*,-8,3,1
CCCNC(=O)Nc1ccc2c(c1)C(=O)N(C)C[C@H](OC)[C@@H](C)CN(CC1CCCC1)[C@@H](C)CO2,.,1,-3,.,21,.
C[C@H](CO)N1C[C@H](C)[C@@H](CN(C)Cc2ccc(C(=O)Nc3ccccc3N)cc2)Oc2ccc(NC(=O)Nc3cccc4ccccc34)cc2C1=O,1,57,2,35,-6,.
O=C(Nc1nnc(C2=COCCO2)o1)c1ccc(Cc2ccccc2)cc1,.,.,-46*,-4,4,0
CCN(c1cccc2ccccc12)S(=O)(=O)c1ccc(Cl)nc1,-3,.,-22*,0,-4,-6
O=C(Nc1ccccc1F)N1C[C@@H]2[C@H](c3ccccc31)[C@H](CO)N2C(=O)C1CCCC1,-10,1,0,2,-6,0
O=C(CN1CCCCC1)Nc1cc(Cl)ccc1Oc1ccccc1,.,.,-50,-3,.,-1
O=C(NC(Cc1c[nH]c2ccccc12)C(=O)O)c1ccco1 (stereo not drawn),-16,84*,.,.,-2,.
SMILES,Cneo AK release,Statin myotox sup,rRNA inh HTS,S100A4 inh HTS,PGC1a acetyl inh,SIRT5 inh
O=C(C[C@@H]1C=C[C@H](NS(=O)(=O)c2cccc(F)c2)[C@@H](CO)O1)NCc1ccc2c(c1)OCO2,-1,5,3,9,-2,-1
CC1CN(N=Cc2ccc([N+](=O)[O-])o2)C(=N)O1 (stereo not drawn),2,-10,-4,-7,-7,-5
O=C(COC(=O)Cc1ccccc1F)NCc1ccc(Cl)cc1,0,100*,-2,-7,-2,-3
Cc1ccc2ccccc2c1CSc1nc(N)nc2c1ncn2CC(C)C,.,.,-30*,8,-14,-1
Clc1cncc(Cl)c1N/N=C/c1ccncc1,3,-2,-5,15,32,2
COc1cccc(/C=N/NC(=O)c2c(-c3ccccc3)noc2C)c1O,.,.,.,.,9,.
COc1ccc2c3c([nH]c2c1)[C@H](CO)N(CC1CC1)CC31CCN(C(=O)c2ccc(F)cc2)CC1,.,.,-2,-4,1,.
C[C@@H]1CCCCO[C@@H](CN(C)C(=O)Nc2ccc(F)cc2)[C@H](C)CN([C@H](C)CO)C(=O)c2cc(NS(=O)(=O)c3cn(C)cn3)ccc2O1,59,.,0,4,13,2
CC(C)CC#Cc1ccc2c(c1)O[C@@H](CN(C)C(=O)C1CCCCC1)[C@@H](C)CN([C@H](C)CO)S2(=O)=O,0,19,3,-1,-14,22*
O=C(O)CCC(=O)OCC1CCCCC1,3,114*,11,6,3,-2
CCCN(C)C[C@H]1OCCCC[C@@H](C)Oc2ccc(NC(=O)Cc3ccccc3)cc2C(=O)N([C@@H](C)CO)C[C@H]1C,.,20,5,.,7,.
CNC[C@@H]1OCCCC[C@H](C)Oc2ccc(NC(=O)NC(C)C)cc2C(=O)N([C@H](C)CO)C[C@H]1C,117*,.,10,2,-7,1
C[C@@H]1CCCCO[C@@H](CN(C)CC2CCCCC2)[C@H](C)CN([C@H](C)CO)C(=O)c2cc(NC(=O)Nc3cccc4ccccc34)ccc2O1,1,.,-4,-49,-7,6
CCOP(=O)(OCC)c1nc(-c2cccc3ccccc23)oc1NCCc1ccc(OC)cc1,1,92*,9,-1,4,-40
C[C@@H]1CCCCO[C@@H](CN(C)C(=O)c2ccccc2)[C@@H](C)CN([C@@H](C)CO)C(=O)c2cc(NC(=O)Cc3ccccc3)ccc2O1,-5,.,1,2,0,1
COc1cc(/C=C2\SC(=S)N(NC(=O)c3ccc(O)c(OC)c3)C2=O)ccc1O,-4,102*,-15,-8,0,3
COc1ccc(OC)c(-c2nc(CN3CCCCC3c3cccnc3)c(C)o2)c1 (stereo not drawn),.,.,-5,10,-7,-3
C[C@@H]1CCCCO[C@@H](CN(C)C(=O)CCC(F)(F)F)[C@@H](C)CN([C@H](C)CO)C(=O)c2cc(NC(=O)Nc3ccc4c(c3)OCO4)ccc2O1,1,38,4,11,1,2
Cn1cc(Br)c(C(=O)NC(=S)N2CCN(c3ccccn3)CC2)n1,.,.,6,1,.,4
Cc1cc(C(=O)Nc2cccc3c2O[C@@H](CN(C)Cc2ccccc2)[C@@H](C)CN([C@H](C)CO)C3=O)n(C)n1,-1,-20,-6,16,.,-2
C/C=C/c1ccc2c(c1)O[C@@H](CN(C)C(=O)c1ccc3c(c1)OCO3)[C@H](C)CN([C@@H](C)CO)S2(=O)=O,-2,-9,-4,6,-14,0

# High-throughput results deposited in PubChem by Broad Institute.
